Consider nine molecules from ChEMBL document CHEMBL1142716, “2-Hydroxy-4,6-diamino-[1,3,5]triazines: a novel class of VEGF-R2 (KDR) tyrosine kinase inhibitors” (J Med Chem, 2005).

Assay [1] addresses T1, Vascular endothelial growth factor receptor 2 (Homo sapiens, UniProt P35968). Nature of the assay: Inhibition of KDR-induced MAP kinase autophosphorylation assay in HUVEC cells. It is filed as functional, cell-based. An outline of the steps: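 Low-passage HUVECs (passage 3-12) were grown to confluence, serum-starved, treated with compound or DMSO, then stimulated with VEGF. Cells were lysed, run on SDS-PAGE and immunoblotted quantitatively with a phospho-p42/44 MAP kinase (pERK1/2) antibody. Inhibition is expressed as a percent of VEGF-stimulated phosphorylation in DMSO controls. IC50 values are the mean of three independent experiments.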

The target in assay [2] is T1, Vascular endothelial growth factor receptor 2. Nature of the assay: In vitro inhibition of Vascular endothelial growth factor receptor 2 at 10 uM ATP.
Assay [3] can be described thus: Inhibition of c-Src tyrosine kinase.
Assay [4] concerns the target T2, Epidermal growth factor receptor (Homo sapiens, UniProt P00533). The assay can be described thus: Inhibition of human Epidermal growth factor receptor expressed in A431. A digest of the protocol:
(§1)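 Cell-based counterscreen. Cells were grown, treated with compound and fixed in wells. EGF-R-induced phosphorylation of MAP kinase was then read directly by a phosphorylation-specific ELISA.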

The target of assay [5] is Platelet-derived growth factor receptor (Homo sapiens, UniProt P09619+P16234). Nature of the assay: Inhibition of PDGF-R2 tyrosine kinase. The assay is classed as protein-complex assay.
Assay [6] in a line: Inhibition of fibroblast growth factor receptor 1.
The target of assay [7] is Fibroblast growth factor receptor 1 (Mus musculus, UniProt P16092). The assay can be described thus: Inhibition of mouse Fibroblast growth factor receptor 1 expressed in NIH 3T3 fibroblasts. A digest of the protocol:
(§2)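 Cell-based counterscreen for growth-factor-induced p42/44 MAP kinase phosphorylation through EGFR, insulin receptor or FGFR-1. Cells were grown, treated and fixed in 96-well plates, and phosphorylation was read by phospho-specific ELISA.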

In assay [8] the target is T3, Insulin receptor (Homo sapiens, UniProt P06213). Nature of the assay: Inhibition of human Insulin receptor expressed in CHO cells. The assay is classed as cell-based. An outline of the steps:
as §2

The target in assay [9] is Macrophage colony-stimulating factor 1 receptor (Homo sapiens, UniProt P07333). The assay can be described thus: Inhibition of c-fms tyrosine kinase.
Chain of Macrophage colony-stimulating factor 1 receptor (P07333 whole entry): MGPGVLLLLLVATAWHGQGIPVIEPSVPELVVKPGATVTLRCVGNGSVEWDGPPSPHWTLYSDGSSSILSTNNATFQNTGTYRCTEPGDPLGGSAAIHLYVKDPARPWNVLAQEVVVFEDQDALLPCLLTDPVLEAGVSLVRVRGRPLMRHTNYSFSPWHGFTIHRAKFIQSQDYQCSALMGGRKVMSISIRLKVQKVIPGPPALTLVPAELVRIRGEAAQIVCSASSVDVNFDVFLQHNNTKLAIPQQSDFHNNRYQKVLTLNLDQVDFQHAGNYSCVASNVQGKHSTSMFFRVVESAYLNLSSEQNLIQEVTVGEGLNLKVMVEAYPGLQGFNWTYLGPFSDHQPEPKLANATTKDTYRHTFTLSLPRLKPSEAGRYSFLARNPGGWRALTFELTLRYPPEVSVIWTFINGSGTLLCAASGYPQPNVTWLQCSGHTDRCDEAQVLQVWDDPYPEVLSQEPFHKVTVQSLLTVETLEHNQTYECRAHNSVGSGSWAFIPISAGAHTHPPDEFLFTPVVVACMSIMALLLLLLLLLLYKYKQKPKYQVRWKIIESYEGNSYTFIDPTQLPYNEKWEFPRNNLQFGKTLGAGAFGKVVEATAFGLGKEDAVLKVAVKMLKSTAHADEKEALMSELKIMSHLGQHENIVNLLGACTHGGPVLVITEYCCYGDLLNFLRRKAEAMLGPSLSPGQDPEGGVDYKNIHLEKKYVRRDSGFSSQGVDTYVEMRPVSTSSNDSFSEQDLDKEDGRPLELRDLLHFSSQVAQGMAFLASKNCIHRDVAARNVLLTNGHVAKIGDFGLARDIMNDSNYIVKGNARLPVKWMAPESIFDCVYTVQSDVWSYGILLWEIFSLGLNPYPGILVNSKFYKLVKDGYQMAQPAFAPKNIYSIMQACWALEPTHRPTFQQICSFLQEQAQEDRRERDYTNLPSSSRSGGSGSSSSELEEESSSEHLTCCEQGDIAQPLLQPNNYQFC
For assay [10], the target named is T3, Insulin receptor. Nature of the assay: Inhibition of beta IRK tyrosine kinase.
Another assay deals with Angiopoietin-1 receptor (Homo sapiens, UniProt Q02763). The assay can be described thus: Inhibition of tyrosine protein kinase receptor TIE-2.
Chain of Angiopoietin-1 receptor (Q02763 whole entry): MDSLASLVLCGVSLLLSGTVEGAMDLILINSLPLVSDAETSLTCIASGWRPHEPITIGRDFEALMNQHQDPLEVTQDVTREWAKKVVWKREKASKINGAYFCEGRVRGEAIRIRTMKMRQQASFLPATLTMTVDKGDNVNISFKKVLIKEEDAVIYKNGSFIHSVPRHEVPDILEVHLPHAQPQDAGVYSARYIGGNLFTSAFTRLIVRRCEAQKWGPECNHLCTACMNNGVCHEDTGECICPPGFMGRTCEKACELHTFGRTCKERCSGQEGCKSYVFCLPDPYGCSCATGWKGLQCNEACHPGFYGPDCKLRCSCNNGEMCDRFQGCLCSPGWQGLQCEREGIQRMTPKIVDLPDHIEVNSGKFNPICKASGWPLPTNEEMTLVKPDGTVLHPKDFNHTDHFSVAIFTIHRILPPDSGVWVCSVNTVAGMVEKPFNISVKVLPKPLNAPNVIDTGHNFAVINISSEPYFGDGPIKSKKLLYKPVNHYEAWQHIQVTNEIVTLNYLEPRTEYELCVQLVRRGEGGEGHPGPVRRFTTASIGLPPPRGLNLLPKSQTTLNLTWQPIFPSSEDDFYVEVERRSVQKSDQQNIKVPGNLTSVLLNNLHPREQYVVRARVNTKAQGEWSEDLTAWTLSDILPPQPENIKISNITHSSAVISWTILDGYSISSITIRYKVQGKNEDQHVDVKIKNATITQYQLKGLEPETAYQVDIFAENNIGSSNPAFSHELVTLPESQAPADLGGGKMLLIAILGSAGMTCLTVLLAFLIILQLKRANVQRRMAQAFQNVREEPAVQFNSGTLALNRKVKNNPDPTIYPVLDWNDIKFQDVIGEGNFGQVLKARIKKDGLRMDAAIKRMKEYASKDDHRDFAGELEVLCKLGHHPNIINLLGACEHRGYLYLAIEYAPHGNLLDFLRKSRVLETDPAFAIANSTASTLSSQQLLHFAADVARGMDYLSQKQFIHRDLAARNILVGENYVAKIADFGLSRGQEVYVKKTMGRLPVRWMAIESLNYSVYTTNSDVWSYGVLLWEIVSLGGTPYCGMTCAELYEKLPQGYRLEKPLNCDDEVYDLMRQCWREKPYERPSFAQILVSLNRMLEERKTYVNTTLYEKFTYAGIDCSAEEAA
The subject of the next assay is HUVEC. Nature of the assay: Inhibitory concentration against HUVEC cells. It is filed as functional, cell-based. The note with it: Homo sapiens.
Assay [11] is filed under the species Rattus norvegicus. The assay can be described thus: Total tube length (arbitrary units) of aortic rings was measured by aortic ring assay in rat at 3 uM concentration of the compound. The assay is classed as functional, Aorta. A digest of the protocol: (§3)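 Rings cut from rat aorta were embedded in collagen gels containing 5 ng/mL VEGF and cultured for 7 days with test compound. The total length of capillary-like sprouts growing out from each ring was measured in arbitrary units and reported with SEM.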

The species named for assay [12] is Rattus norvegicus. The assay can be described thus: Total tube length (arbitrary units) of aortic rings was measured by aortic ring assay in rat at 30 uM concentration of the compound. The assay is classed as functional, Aorta. A digest of the protocol:
as §3

The species entered for assay [13] is Rattus norvegicus. The assay can be described thus: Total tube length (arbitrary units) of aortic rings was measured by aortic ring assay in rat at 0.3 uM concentration of the compound. The assay is classed as functional, Aorta. A digest of the protocol: as §3
Assay [14] deals with T2, Epidermal growth factor receptor. Nature of the assay: Inhibition of human epidermal growth factor receptor. A digest of the protocol:
as §1

Assay [15] in a line: Inhibition of Fibroblast growth factor receptor 1.

T1 sequence (P35968 whole entry): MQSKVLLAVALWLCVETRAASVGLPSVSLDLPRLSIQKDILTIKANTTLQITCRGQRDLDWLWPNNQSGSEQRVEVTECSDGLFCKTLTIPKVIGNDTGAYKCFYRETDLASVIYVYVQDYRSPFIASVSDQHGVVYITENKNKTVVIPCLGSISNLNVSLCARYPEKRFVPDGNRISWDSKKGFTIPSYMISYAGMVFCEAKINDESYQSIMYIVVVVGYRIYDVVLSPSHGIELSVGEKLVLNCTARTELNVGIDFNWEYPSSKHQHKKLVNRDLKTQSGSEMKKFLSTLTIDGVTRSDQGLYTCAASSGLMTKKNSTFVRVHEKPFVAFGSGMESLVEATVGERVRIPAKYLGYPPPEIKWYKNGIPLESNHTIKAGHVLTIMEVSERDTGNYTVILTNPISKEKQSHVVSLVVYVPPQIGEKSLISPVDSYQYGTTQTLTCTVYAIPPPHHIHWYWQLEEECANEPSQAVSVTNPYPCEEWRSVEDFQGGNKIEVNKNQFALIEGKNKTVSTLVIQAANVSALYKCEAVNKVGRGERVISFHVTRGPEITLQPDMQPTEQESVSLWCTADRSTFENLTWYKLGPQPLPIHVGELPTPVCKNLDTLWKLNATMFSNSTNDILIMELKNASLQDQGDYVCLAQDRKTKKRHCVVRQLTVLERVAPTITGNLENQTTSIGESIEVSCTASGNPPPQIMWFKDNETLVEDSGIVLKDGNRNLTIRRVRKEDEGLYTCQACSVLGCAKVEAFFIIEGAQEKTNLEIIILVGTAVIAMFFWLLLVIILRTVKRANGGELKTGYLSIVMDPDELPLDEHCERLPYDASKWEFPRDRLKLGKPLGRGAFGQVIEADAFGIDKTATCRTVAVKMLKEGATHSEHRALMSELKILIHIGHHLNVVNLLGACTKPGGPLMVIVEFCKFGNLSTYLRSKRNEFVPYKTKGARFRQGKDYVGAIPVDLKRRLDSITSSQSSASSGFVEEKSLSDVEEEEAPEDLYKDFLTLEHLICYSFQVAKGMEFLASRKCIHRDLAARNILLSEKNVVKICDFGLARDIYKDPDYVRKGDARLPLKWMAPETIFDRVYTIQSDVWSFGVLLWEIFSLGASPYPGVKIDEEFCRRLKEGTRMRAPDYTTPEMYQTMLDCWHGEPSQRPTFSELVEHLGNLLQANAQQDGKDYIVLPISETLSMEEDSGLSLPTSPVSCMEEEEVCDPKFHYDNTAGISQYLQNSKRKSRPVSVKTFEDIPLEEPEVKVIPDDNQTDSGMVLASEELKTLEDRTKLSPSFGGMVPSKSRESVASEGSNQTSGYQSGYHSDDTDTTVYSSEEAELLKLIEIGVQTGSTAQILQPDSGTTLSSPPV
T2 sequence (P00533 whole entry): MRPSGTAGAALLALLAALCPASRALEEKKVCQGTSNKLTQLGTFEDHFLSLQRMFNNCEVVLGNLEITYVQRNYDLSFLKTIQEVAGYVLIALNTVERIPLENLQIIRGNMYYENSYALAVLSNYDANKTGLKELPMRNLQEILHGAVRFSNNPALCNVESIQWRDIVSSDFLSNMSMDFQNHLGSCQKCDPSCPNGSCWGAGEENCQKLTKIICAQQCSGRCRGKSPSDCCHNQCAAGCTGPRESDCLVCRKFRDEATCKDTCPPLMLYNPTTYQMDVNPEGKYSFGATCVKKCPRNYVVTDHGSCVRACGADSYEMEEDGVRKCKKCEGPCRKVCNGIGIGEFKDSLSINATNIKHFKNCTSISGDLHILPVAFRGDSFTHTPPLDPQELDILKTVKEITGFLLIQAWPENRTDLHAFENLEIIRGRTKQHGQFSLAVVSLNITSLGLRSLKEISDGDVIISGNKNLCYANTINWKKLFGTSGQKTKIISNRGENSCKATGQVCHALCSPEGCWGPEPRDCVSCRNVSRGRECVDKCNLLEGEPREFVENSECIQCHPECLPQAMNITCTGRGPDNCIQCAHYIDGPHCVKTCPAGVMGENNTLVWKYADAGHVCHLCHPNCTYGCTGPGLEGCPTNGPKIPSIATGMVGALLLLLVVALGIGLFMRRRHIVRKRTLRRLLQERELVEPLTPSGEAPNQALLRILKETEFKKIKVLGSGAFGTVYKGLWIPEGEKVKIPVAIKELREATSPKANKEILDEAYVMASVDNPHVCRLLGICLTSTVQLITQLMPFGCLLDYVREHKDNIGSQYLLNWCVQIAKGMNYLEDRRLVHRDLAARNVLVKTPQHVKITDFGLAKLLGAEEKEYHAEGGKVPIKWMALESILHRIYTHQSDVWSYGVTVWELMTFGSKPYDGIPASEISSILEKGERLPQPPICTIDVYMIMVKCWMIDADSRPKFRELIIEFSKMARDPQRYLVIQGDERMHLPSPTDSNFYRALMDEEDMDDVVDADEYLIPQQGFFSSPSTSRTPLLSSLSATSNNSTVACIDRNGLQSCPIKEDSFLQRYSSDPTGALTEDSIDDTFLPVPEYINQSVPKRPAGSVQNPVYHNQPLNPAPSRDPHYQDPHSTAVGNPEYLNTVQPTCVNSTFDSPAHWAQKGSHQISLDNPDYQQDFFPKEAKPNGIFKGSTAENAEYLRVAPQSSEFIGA

By IC50 is commonly meant the midpoint of a concentration-inhibition curve. A high value points to a need for much substance. In the case of `COc1nc(Nc2ccc3ncsc3c2)nc(NC(C)(C)c2ccccc2)n1`, the IC50 in assay [1] was greater than 30000 nM; in [2], 6100 nM.

Consider `CC(C)(Nc1nc(NO)nc(Nc2ccc3ncsc3c2)n1)c1ccccc1`, for which the half-maximal inhibitory concentration (IC50) in assay [3] was 1800 nM; in [4], greater than 10000 nM; in assay [5], 3900 nM; in assay [6] it was 1800 nM; in assay [7] it was greater than 10000 nM; in assay [1], 840 nM. Also, the IC50 was greater than 10000 nM on Insulin receptor [8]; 14000 nM in assay [9]; 420 nM against Insulin receptor [10]; 700 nM at Angiopoietin-1 receptor; 40 nM in assay [2].

As for `CC(C)N(Cc1ccccc1)c1nc(O)nc(Nc2ccc3ncsc3c2)n1`, the half-maximal inhibitory concentration (IC50) in assay [3] was greater than 12500 nM; in the assay with HUVEC, 280 nM; in assay [5], greater than 12500 nM; in assay [6], greater than 12500 nM; in [14], greater than 10000 nM; in [7] it was greater than 10000 nM. In addition, the IC50 in [1] was 280 nM; against Insulin receptor [8] it was greater than 10000 nM; in assay [9], greater than 12500 nM; against Insulin receptor [10], 11000 nM; against Angiopoietin-1 receptor, 180 nM; in [2], 18 nM. In addition, the figures for the Activity in the assay filed under Rattus norvegicus [11], in the assay filed under Rattus norvegicus [12] and in the assay filed under Rattus norvegicus [13] were 348, 36.3 and 1503, respectively.

As for `CN(Cc1ccccc1)c1nc(O)nc(Nc2ccc3ncsc3c2)n1`, the IC50 was 2400 nM in [1] and 320 nM in [2].

Regarding `CC(C)(Nc1nc(O)nc(Nc2ccc3[nH]cnc3c2)n1)c1ccccc1`, the concentration for half-maximal inhibition (IC50) is greater than 20000 nM in assay [1] and 240 nM in assay [2].

Take `Oc1nc(NCc2ccccc2)nc(Nc2ccc3ncsc3c2)n1`: the 50% inhibitory concentration (IC50) in assay [1] was greater than 30000 nM; in assay [2], 2000 nM.

With `CC(C)(Nc1nc(O)nc(Nc2ccc3ncsc3c2)n1)c1ccccc1`, the IC50 in assay [3] is 4300 nM; in assay [4], greater than 10000 nM; in [5], 8000 nM; in [6], greater than 12500 nM; in [7] it was greater than 10000 nM; in assay [1], 400 nM. Further, the IC50 against Insulin receptor [8] is greater than 10000 nM; in [9] it was greater than 12500 nM; against Insulin receptor [10] it was 550 nM; on Angiopoietin-1 receptor it was 1000 nM; in assay [2], 35 nM.

On to `CC(C)(Nc1nc(Cl)nc(Nc2ccc3ncsc3c2)n1)c1ccccc1`, for which the figures for the IC50 in assay [1] and in assay [2] were 1080 nM and 5500 nM, respectively.

For `CCN(Cc1ccccc1)c1nc(O)nc(Nc2ccc3ncsc3c2)n1`, the 50% inhibitory concentration (IC50) is 3100 nM in [3]; greater than 10000 nM in [4]; 2500 nM in assay [5]; greater than 10000 nM in assay [7]; 600 nM in [1]; greater than 10000 nM at Insulin receptor [8]. The IC50 in [9] was 4300 nM; at Insulin receptor [10] it was 4000 nM; at Angiopoietin-1 receptor, 400 nM; in [15] it was greater than 12500 nM; in assay [2] it was 49 nM.
